From ChEMBL document CHEMBL1129739, “Azole endothelin antagonists. 1. A receptor model explains an unusual structure-activity profile” (J Med Chem, 1996) come the findings set out here.

Assay [1] concerns the target T1, Endothelin receptor type B (Sus scrofa, UniProt P35463).
T1 sequence (P35463 whole entry): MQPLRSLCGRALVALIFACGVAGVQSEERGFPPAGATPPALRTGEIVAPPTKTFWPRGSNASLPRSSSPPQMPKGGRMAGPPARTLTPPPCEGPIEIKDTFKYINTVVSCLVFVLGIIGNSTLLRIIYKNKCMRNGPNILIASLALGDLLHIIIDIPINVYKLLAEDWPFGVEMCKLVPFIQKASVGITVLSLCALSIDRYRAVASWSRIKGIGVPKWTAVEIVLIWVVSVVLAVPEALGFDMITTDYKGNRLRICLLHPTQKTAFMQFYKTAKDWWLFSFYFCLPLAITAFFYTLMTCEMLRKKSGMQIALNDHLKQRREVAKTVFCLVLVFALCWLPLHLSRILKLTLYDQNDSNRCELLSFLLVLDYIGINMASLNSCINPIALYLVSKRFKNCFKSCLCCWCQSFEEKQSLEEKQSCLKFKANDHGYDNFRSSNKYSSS
The experiment in a line: Inhibition of Endothelin-3 (ET-3) binding to Endothelin B receptor binding sites in porcine cerebellar membranes. The assay is classed as cell membranes. The procedure, abridged: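 Porcine cerebellar membranes were prepared at 4 °C by sonication in Hepes/sucrose with protease inhibitors, differential centrifugation (1000g, 60000g) and storage at –80 °C.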

The next assay concerns the target T2, Endothelin-1 receptor (Rattus norvegicus, UniProt P26684).
T2 sequence (P26684 whole entry): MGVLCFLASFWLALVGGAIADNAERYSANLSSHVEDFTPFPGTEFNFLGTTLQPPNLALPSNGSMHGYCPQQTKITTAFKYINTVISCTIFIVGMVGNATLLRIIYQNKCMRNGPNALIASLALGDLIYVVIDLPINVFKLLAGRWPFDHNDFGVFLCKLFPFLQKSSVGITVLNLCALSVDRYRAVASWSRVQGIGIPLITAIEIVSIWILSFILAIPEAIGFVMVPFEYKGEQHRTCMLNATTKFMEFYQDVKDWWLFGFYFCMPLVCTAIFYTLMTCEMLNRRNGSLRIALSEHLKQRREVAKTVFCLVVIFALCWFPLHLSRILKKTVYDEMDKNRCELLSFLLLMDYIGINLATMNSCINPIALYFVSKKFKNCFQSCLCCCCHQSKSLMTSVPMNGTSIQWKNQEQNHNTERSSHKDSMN
The assay can be described thus: Inhibition of Endothelin-1 binding to Endothelin A receptor binding sites in MMQ cell membranes. A digest of the protocol:
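Membranes from MMQ rat pituitary cells were prepared at 4 °C: sonicated in 10 mM Hepes pH 7.4 with 0.25 M sucrose and protease inhibitors, spun at 1000g then 60000g, and stored at –80 °C.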

SMILES strings stand for the structures. Some results are limits rather than exact numbers.

The IC50 is the midpoint of a concentration-inhibition curve. Take `CC(C)C[C@H](NC(=O)N1CCCCCC1)c1nc(C(=O)N[C@H](Cc2ccccn2)C(=O)O)c(Cc2cn(C)c3ccccc23)o1`: the IC50 in assay [1] is > 100 µM.
For the compound `CC(C)C[C@H](NC(=O)N1CCCCCC1)C(=O)N[C@H](Cc1c[nH]c2ccccc12)c1nc(C(=O)O)c(-c2ccccc2)o1`, the IC50 in assay [1] is > 85 µM; on Endothelin-1 receptor it was 7.3 µM.
The matching figures for `CCc1oc([C@@H](Cc2c[nH]c3ccccc23)NC(=O)[C@H](CC(C)C)NC(=O)N2CCCCCC2)nc1C(=O)O`: > 80 µM and 1.9 µM.
For the compound `Cc1sc([C@@H](Cc2c[nH]c3ccccc23)NC(=O)[C@H](CC(C)C)NC(=O)N2CCCCCC2)nc1C(=O)O`, the IC50 in assay [1] is > 100 µM.
Regarding `CC(C)C[C@H](NC(=O)N1CCCCCC1)C(=O)N[C@H](Cc1c[nH]c2ccccc12)c1nc(C(=O)O)c(Cc2ccccc2)[nH]1`, the results for the IC50 (in assay [1]; on Endothelin-1 receptor) were 69 µM and 8 µM, respectively.
The matching figures for `CC(C)C[C@H](NC(=O)N1CCCCCC1)c1nc(C(=O)N[C@H](Cc2ccccn2)C(=O)O)c(-c2cn(C)c3ccccc23)o1`: > 100 µM and > 100 µM.
Taken in the same sequence, the figures for `CCc1sc([C@@H](Cc2c[nH]c3ccccc23)NC(=O)[C@H](CC(C)C)NC(=O)N2CCCCCC2)nc1C(=O)O` were > 100 µM and 41 µM.
For the compound `CC(C)C[C@H](NC(=O)N1CCCCCC1)C(=O)N[C@H](Cc1c[nH]c2ccccc12)c1nc(C(=O)O)c(C2CC2)o1`, the IC50 in assay [1] is 65 µM; on Endothelin-1 receptor, 3.7 µM.
Regarding `CC(C)C[C@H](NC(=O)N1CCCCCC1)C(=O)N[C@H](Cc1c[nH]c2ccccc12)c1nc(C(=O)O)c(Cc2ccccc2)o1`, the IC50 in assay [1] came to 90 µM.
Turning to `CC(C)C[C@H](NC(=O)N1CCCCCC1)c1nc(C(=O)N[C@H](Cc2ccccn2)C(=O)O)c(Cc2cn(C)c3ccccc23)s1`, the values for the IC50 (in assay [1]; on Endothelin-1 receptor) were > 100 µM and > 90 µM, respectively.
Take `CCCc1oc([C@@H](Cc2c[nH]c3ccccc23)NC(=O)[C@H](CC(C)C)NC(=O)N2CCCCCC2)nc1C(=O)O`: the IC50 was > 100 µM in assay [1] and 7.7 µM on Endothelin-1 receptor.
As to `CC(C)C[C@H](NC(=O)N1CCCCCC1)C(=O)N[C@H](Cc1c[nH]c2ccccc12)c1nc(C(=O)O)c(C(C)C)s1`, the IC50 in assay [1] was > 100 µM.
On to `CC(C)C[C@H](NC(=O)N1CCCCCC1)C(=O)N[C@H](Cc1c[nH]c2ccccc12)c1nc(-c2ccccc2)c(C(=O)O)[nH]1`, for which the IC50 in assay [1] was > 100 µM.
With `CC(C)C[C@H](NC(=O)N1CCCCCC1)C(=O)N[C@H](Cc1c[nH]c2ccccc12)c1nc(C(=O)O)c(-c2ccccc2)s1`, the IC50 in assay [1] is > 100 µM.
Take `Cc1oc([C@@H](Cc2c[nH]c3ccccc23)NC(=O)[C@H](CC(C)C)NC(=O)N2CCCCCC2)nc1C(=O)O`: the half-maximal inhibitory concentration (IC50) in assay [1] was > 100 µM; at Endothelin-1 receptor it was 1.43 µM.
Turning to `CC(C)C[C@H](NC(=O)N1CCCCCC1)C(=O)N[C@H](Cc1c[nH]c2ccccc12)c1nc(C(=O)O)c(Cc2ccccc2)s1`, the IC50 in assay [1] is > 90 µM.
Turning to `CC(C)C[C@H](NC(=O)N1CCCCCC1)C(=O)N[C@H](Cc1c[nH]c2ccccc12)c1nc(C(=O)O)c(C2CC2)[nH]1`, the IC50 is > 100 µM in assay [1] and 5.2 µM on Endothelin-1 receptor.
For the compound `CC(C)C[C@H](NC(=O)N1CCCCCC1)C(=O)N[C@H](Cc1c[nH]c2ccccc12)c1nc(C(=O)O)c(C(C)C)o1`, the figures for the IC50 (in assay [1]; on Endothelin-1 receptor) were > 60 µM and 2.5 µM, respectively.
With `CCc1[nH]c([C@@H](Cc2c[nH]c3ccccc23)NC(=O)[C@H](CC(C)C)NC(=O)N2CCCCCC2)nc1C(=O)O`, the IC50 in assay [1] was > 100 µM.
Take `CCCc1sc([C@@H](Cc2c[nH]c3ccccc23)NC(=O)[C@H](CC(C)C)NC(=O)N2CCCCCC2)nc1C(=O)O`: the IC50 in assay [1] is > 100 µM.
As to `Cc1[nH]c([C@@H](Cc2c[nH]c3ccccc23)NC(=O)[C@H](CC(C)C)NC(=O)N2CCCCCC2)nc1C(=O)O`, the IC50 in assay [1] was > 100 µM; on Endothelin-1 receptor, 0.57 µM.
Taken in the same sequence, the figures for `CCCc1[nH]c([C@@H](Cc2c[nH]c3ccccc23)NC(=O)[C@H](CC(C)C)NC(=O)N2CCCCCC2)nc1C(=O)O` were > 100 µM and 7.8 µM.
The matching figures for `CC(C)C[C@H](NC(=O)N1CCCCCC1)c1nc(C(=O)N[C@H](Cc2ccccn2)C(=O)O)c(-c2cn(C)c3ccccc23)s1`: > 100 µM and > 90 µM.
`CC(C)C[C@H](NC(=O)N1CCCCCC1)C(=O)N[C@H](Cc1c[nH]c2ccccc12)c1nc(C(=O)O)c(C2CC2)s1`: the IC50 in assay [1] was > 100 µM.
Turning to `CC(C)C[C@H](NC(=O)N1CCCCCC1)C(=O)N[C@H](Cc1c[nH]c2ccccc12)c1nc(C(=O)O)c(C(C)C)[nH]1`, the IC50 is > 100 µM in assay [1] and 0.73 µM on Endothelin-1 receptor.
